Compound activity deposited in PubChem by several laboratories.
SKKanGAS inh – SKKanGAS growth inhibition. inhibition, % at 7.5 µM. 1.3% of 300,000 active. S. pyogenes SKKanGAS, kanamycin growth, BacTiter-Glo, 6 h;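 active = mean replicate score, as percent of positive control median, at least 50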;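 note: strain carries kanamycin resistance gene driven by streptokinase promoter and grows in 40 µg/ml kanamycin; loss of luminescence reflects streptokinase promoter inhibition or plain growth inhibition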
Mdm2-MdmX inh – disrupts the human Mdm2-MdmX interaction. O15151+Q00987. SaOS-2 split-luciferase Mdm2/MdmX complementation, luminescence. inhibition, % at 8 µM. 3% of 330,000 active;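 active = inhibition of at least 50% at 8 µM in the primary screen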
CSC inhib – cancer stem cell inhibition. cancer stem cell-like cells viability, luminescence. inhibition, % at 7.5 µM. 1.1% of 300,000 active. AID 2717; in the data active = inhibition above about 75%; tested in HMLE shEcad cells
Beta apoptosis – blocks beta cell apoptosis; INS-1E cytokine-induced death, ATP luminescence, 48 h; percent of positive-control rescue, neutral wells zero; protection from apoptosis, % (no concentration beside the values); 0.8% of 300,000 active;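 active = Every replicate reaches about 75%, or at least half do and their mean reaches it too, limit read from the data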;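 note: higher means more ATP so stronger rescue from cytokine killing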
XBP1 UPR activ – adaptive UPR (XBP1) activation; 0.33% of 330,000 active; CHO-XBP1 luciferase reporter, IRE1-XBP1 UPR activation, luminescence; percent of tunicamycin response, DMSO as zero; activation, % at 20 µM;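 active = versus positive control, 20 µM dose yields 30% or more activation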
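Assay system: IRE1-XBP1 luciferase reporter CHO line. Input: 1000 cells/well. Buffer or medium: F12 with 10% serum. Doses: 20 µM, 1% DMSO. Times: overnight seeding at 37 °C, 6 h compound treatment at 37 °C. Technique: Steady-Glo luciferase glow luminescence, 10 min after reagent addition.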
UPR CHOP act – activators of apoptotic arm of unfolded protein response (CHOP); activation, % at 10 µM; AID 449763; CHO-CHOP luciferase reporter, UPR activation, luminescence; percent of tunicamycin response over DMSO baseline; 0.34% of 330,000 active;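 active = at 10 µM dose, activation of 40% or more, normalized to positive control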
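System: CHO-CHOP luciferase reporter cell line; amount: 500 cells/well; buffer or medium: F12 medium containing 10% fetal bovine serum; incubation: 6 h compound exposure at 37 °C after overnight seeding; measured by: luciferase luminescence after 10 min with Steady-Glo reagent; evaluation: % reporter activation, DMSO baseline versus tunicamycin full activation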
Mdm2 MdmX conf – confirmation of human Mdm2/MdmX interaction inhibitors; shares compounds with Mdm2-MdmX inh; Mdm2-MdmX binding, luminescent assay; inhibition, % at 8 µM; 55% of 10,000 active; AID 489028; in the data active = inhibition above about 40%
FLuc counter – full-length luciferase inhibition in Mdm2/MdmX counter-screen; shares compounds with Mdm2-MdmX inh; SaOS-2 full-length luciferase counterscreen, luminescence; inhibition, % at 8 µM; 77% of 6,200 active; AID 504607;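 active = mean inhibition at 8 µM reaching about 37%, which flags the compound as non-specific, limit read from the data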;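 note: p53-null SaOS-2 cells with luciferase driven by a doxycycline-inducible promoter; compound on cells about two nights before reading with doxycycline added after day one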
Numbers stand for hits; i = inactive; ? = inconclusive; nt = no result shown. Shown are actives, neighbours in structure and some others; about 4.8% of the full set was active somewhere.

SMILES	SKKanGAS inh	Mdm2-MdmX inh	CSC inhib	Beta apoptosis	XBP1 UPR activ	UPR CHOP act	Mdm2 MdmX conf	FLuc counter
Cc1ccc2c(c1)Oc1ccc(NC(=O)CCl)cc1C(=O)N2	i	91.7	i	i	i	i	86.8	53.7
COC(=O)C1=C(C)NC(C)=C(C(=O)OCC(C)C)C1c1ccccc1[N+](=O)[O-] (stereo unspecified)	i	71.7	i	i	i	i	64.8	i
COc1ccc(Cn2c(CCC(=O)Nc3ccccc3)nc3cccnc32)cc1	i	77	i	i	i	i	i	nt
S=c1nc(NCc2cccc(Cl)c2)c2ccccc2[nH]1	i	i	nt	nt	i	i	nt	nt
Cc1ccc2cc(CN(CC3CCCO3)C(=S)Nc3ccccc3)c(=O)[nH]c2c1C (stereo unspecified)	i	85.2	i	i	i	i	85.8	i
COc1ccc(NC(=O)C2CCCN2S(=O)(=O)c2cccs2)c([N+](=O)[O-])c1 (stereo unspecified)	i	i	i	i	i	i	nt	nt
COc1cc2c(cc1OC)C(C)N(C(=O)c1cc(C)on1)CC2 (stereo unspecified)	i	60.6	i	i	i	i	67.5	82.0
COc1ccc(NC(=O)c2nc(C)c(C3(C)CC(c4cccnc4)=NO3)s2)cc1 (stereo unspecified)	i	60.3	i	i	i	i	59.0	65.7
N#Cc1cc2c(nc1SCC(N)=O)CCCCC2	i	i	i	i	i	i	nt	nt
Cc1ccnc2c1ccc1c(C)ccnc12	nt	84	111	102	i	i	85	i
COc1ccccc1Nc1nc(NCCO)nc(N)c1[N+](=O)[O-]	i	62	i	i	i	i	i	nt
Oc1cccc(C(Nc2nccs2)c2ccc3cccnc3c2O)c1 (stereo unspecified)	i	77	110	77	i	i	81	i
Cc1nn(-c2cc(N3CCCCCC3)ccc2[N+](=O)[O-])c(=O)c2ccccc12	i	i	i	i	i	i	nt	nt
Cc1ccc2c(c1)N(C(=O)CCC(=O)NC1CCC(C)CC1)CCO2 (stereo unspecified)	i	i	i	i	i	i	nt	nt
Cc1ccccc1Cn1c(O)c(N=NC(=S)Nc2ccccc2F)c2ccccc21	?	i	i	i	i	i	nt	nt
COc1ccccc1C(=O)NCC(=O)NCC1(N2CCCCC2)CCCCC1	i	i	i	i	i	i	nt	nt
Cc1ccc(NC(=O)N2CCCCCC2)c(C)c1	i	i	i	i	i	i	nt	nt
Fc1ccc(-[n+]2nc(Nc3ccccc3)sc2-c2c3ccccc3cc3ccccc23)cc1	56.9	100.3	103.1	i	i	i	90.0	42.2
COc1cc(/C=N/NS(=O)(=O)c2ccc(C(C)(C)C)cc2)cc([N+](=O)[O-])c1O	i	i	i	i	i	i	nt	nt
COc1ccccc1OCCCCN1CCCCC1	i	i	i	i	i	i	nt	nt
COc1ccc(S(=O)(=O)N2CCCCCC2)cc1NC(=O)c1c2c(nc3ccccc13)CCN(Cc1ccccc1)C2	i	i	i	i	i	i	nt	nt
COC(=O)c1[nH]c2ccccc2c1NC(=O)CN1CCN(C/C=C/c2ccccc2)CC1	i	i	i	i	i	i	nt	nt
CC(=O)c1ccc(S(=O)(=O)NCCCC(=O)N(C)Cc2ccc3c(c2)OCO3)cc1	nt	i	i	i	i	i	nt	nt
O=C(Nc1cccc(-c2nc3ccccc3[nH]2)c1)c1ccco1	i	i	i	i	i	i	nt	nt
CCc1c(C)sc(NC(=O)c2cc(-c3cc(OC)ccc3OC)on2)c1C#N	i	97	i	i	i	i	46	68
CN(C(=O)COC(=O)c1c2c(nc3ccccc13)/C(=C/c1cccc([N+](=O)[O-])c1)CCC2)C1CCS(=O)(=O)C1 (stereo unspecified)	i	i	i	i	i	i	nt	nt
N/C(CCS(=O)(=O)c1ccc(Cl)cc1)=N\OC(=O)c1ccccc1C(F)(F)F	i	94	i	nt	i	i	93	i
CC(C)(C)c1cc(C(=O)N/N=C/c2ccccc2O)n(-c2ccccc2)n1	73.3	70.1	116.9	85.1	i	i	77.0	i
